Entries after “also recorded” stand apart in the source; their conditions may differ.
Experiments:
[1] = molecular target: S1141K/G551D-CFTR (Homo sapiens, UniProt P13569, G551D/S1141K); experiment: Inside-out patch-clamp of CFTR currents in transfected CHO cells; assay type: cell-based; conditions: mean
Method in brief: (§1)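 CFTR construct and GFP plasmid cotransfected into CHO cells, held at 27°C for 2–6 d. Inside-out patches at room temperature, −30 mV, NMDG-Cl solutions at pH 7.4. Channels preactivated with 25 IU PKA plus 2 mM MgATP, then test compound (max 40 µM) applied in 2 mM ATP. ATP-subtracted steady-state currents normalized to the 3 µM response in the same patch. Hill fit with base 0 and maximum 1; EC50 ± SD of fit; 3–7 patches per point.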

[2] = molecular target: N1138L/G551D-CFTR (Homo sapiens, UniProt P13569, G551D/N1138L); experiment: as above; assay type: cell-based; conditions: mean
Method in brief: as §1

[3] = molecular target: F236A-CFTR (Homo sapiens, UniProt P13569, F236A); experiment: as above; assay type: cell-based; conditions: 200 nM VX-770, mean
Method in brief: as §1

[4] = molecular target: T1, WT-CFTR (Homo sapiens, UniProt P13569); conditions: ref Jih and Hwang, 2013; cited from earlier work
[5] = molecular target: S263A-CFTR (Homo sapiens, UniProt P13569, S263A); experiment: Inside-out patch-clamp of CFTR currents in transfected CHO cells; assay type: cell-based; conditions: 200 nM VX-770, mean
Method in brief: as §1

[6] = molecular target: F229A-CFTR (Homo sapiens, UniProt P13569, F229A); experiment: as above; assay type: cell-based; conditions: 200 nM VX-770, mean
Method in brief: as §1

[7] = molecular target: F312A-CFTR (Homo sapiens, UniProt P13569, F312A); experiment: Inside-out patch-clamp of CFTR currents in transfected CHO cells; assay type: cell-based; conditions: 200 nM VX-770, 30 µM ATP, mean
[8] = molecular target: WT-mCFTR (Mus musculus, UniProt P26361); experiment: Inside-out patch-clamp of CFTR currents in transfected CHO cells; assay type: cell-based; conditions: 200 nM VX-770, 2 mM ATP
Method in brief: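 Mouse CFTR expressed in CHO cells; inside-out patches. Phosphorylated channels opened by 2 mM ATP before the potentiator was applied (one potentiator at 200 nM). 5 µM CFTRinh-172 added at the end of each recording for baseline.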

[9] = molecular target: G551D-CFTR (Homo sapiens, UniProt P13569, G551D); experiment: Inside-out patch-clamp of CFTR currents in transfected CHO cells; assay type: cell-based
Method in brief: as §1

[10] = molecular target: Y304A-CFTR (Homo sapiens, UniProt P13569, Y304A); experiment: Inside-out patch-clamp of CFTR currents in transfected CHO cells; assay type: cell-based; conditions: 200 nM VX-770, mean
Method in brief: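 Relaxation assay: PKA-preactivated channels in 2 mM ATP at −30 mV exposed to test compound through a fast three-barrel perfusion system (dead time ∼30 ms). Current decay after sudden removal of 3 µM compound fitted with a single exponential to give relaxation time constant τ.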

[11] = molecular target: S182A-CFTR (Homo sapiens, UniProt P13569, S182A); experiment: Inside-out patch-clamp of CFTR currents in transfected CHO cells; assay type: cell-based; conditions: 200 nM VX-770, mean
Method in brief: as §1

[12] = molecular target: F304Y-mCFTR (Mus musculus, UniProt P26361, F304Y); experiment: as above; assay type: cell-based
Method in brief: as §1

[13] = molecular target: D924N-CFTR (Homo sapiens, UniProt P13569, D924N); experiment: as above; assay type: cell-based; conditions: 200 nM VX-770, 2 mM ATP, mean
Method in brief: as §1

[14] = molecular target: T1, WT-CFTR; experiment: as above; assay type: cell-based; conditions: mean
Method in brief: as §1

T1 sequence (P13569 whole entry): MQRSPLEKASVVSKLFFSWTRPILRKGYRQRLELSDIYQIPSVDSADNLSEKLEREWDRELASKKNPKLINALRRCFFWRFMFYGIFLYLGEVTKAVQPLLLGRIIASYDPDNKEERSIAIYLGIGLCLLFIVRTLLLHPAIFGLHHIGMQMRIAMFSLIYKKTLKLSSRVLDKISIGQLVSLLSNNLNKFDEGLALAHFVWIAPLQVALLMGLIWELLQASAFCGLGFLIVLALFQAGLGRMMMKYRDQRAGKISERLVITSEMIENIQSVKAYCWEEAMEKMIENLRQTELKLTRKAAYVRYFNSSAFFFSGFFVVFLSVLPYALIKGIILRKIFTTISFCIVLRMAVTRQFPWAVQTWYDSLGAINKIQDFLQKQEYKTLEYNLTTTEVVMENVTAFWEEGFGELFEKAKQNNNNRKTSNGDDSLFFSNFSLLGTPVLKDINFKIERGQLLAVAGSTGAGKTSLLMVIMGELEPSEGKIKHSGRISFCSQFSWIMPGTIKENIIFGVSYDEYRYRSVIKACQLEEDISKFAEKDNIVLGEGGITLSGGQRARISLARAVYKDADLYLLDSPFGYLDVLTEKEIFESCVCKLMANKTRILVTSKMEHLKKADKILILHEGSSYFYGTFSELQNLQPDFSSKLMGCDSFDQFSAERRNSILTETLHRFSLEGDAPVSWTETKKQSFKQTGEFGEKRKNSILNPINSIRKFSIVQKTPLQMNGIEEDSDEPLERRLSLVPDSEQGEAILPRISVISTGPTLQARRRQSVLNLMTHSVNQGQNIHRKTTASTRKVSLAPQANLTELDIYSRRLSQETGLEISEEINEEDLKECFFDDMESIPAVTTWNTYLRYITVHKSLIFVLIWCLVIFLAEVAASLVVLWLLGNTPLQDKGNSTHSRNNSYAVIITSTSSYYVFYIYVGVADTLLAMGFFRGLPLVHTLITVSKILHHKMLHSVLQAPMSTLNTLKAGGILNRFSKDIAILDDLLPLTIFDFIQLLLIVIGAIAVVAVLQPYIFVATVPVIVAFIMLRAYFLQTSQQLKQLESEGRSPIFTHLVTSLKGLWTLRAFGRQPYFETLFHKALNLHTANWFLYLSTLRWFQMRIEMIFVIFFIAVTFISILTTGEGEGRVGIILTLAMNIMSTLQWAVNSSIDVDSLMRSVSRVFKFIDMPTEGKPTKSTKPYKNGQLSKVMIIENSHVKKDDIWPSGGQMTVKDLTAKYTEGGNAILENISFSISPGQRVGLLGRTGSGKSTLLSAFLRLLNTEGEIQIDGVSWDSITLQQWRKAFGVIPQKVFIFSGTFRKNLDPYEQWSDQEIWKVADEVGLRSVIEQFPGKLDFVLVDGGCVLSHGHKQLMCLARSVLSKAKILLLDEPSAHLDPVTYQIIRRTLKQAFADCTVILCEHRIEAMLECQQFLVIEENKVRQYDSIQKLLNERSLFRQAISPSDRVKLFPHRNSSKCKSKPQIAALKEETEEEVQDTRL
Sequence of F312A-CFTR (P13569 whole entry F312A): as the sequence (P13569 whole entry) above, with F312A counted along it
Sequence of S1141K/G551D-CFTR (P13569 whole entry G551D/S1141K): as the sequence (P13569 whole entry) above, with G551D, S1141K counted along it
Sequence of F304Y-mCFTR (P26361 whole entry F304Y): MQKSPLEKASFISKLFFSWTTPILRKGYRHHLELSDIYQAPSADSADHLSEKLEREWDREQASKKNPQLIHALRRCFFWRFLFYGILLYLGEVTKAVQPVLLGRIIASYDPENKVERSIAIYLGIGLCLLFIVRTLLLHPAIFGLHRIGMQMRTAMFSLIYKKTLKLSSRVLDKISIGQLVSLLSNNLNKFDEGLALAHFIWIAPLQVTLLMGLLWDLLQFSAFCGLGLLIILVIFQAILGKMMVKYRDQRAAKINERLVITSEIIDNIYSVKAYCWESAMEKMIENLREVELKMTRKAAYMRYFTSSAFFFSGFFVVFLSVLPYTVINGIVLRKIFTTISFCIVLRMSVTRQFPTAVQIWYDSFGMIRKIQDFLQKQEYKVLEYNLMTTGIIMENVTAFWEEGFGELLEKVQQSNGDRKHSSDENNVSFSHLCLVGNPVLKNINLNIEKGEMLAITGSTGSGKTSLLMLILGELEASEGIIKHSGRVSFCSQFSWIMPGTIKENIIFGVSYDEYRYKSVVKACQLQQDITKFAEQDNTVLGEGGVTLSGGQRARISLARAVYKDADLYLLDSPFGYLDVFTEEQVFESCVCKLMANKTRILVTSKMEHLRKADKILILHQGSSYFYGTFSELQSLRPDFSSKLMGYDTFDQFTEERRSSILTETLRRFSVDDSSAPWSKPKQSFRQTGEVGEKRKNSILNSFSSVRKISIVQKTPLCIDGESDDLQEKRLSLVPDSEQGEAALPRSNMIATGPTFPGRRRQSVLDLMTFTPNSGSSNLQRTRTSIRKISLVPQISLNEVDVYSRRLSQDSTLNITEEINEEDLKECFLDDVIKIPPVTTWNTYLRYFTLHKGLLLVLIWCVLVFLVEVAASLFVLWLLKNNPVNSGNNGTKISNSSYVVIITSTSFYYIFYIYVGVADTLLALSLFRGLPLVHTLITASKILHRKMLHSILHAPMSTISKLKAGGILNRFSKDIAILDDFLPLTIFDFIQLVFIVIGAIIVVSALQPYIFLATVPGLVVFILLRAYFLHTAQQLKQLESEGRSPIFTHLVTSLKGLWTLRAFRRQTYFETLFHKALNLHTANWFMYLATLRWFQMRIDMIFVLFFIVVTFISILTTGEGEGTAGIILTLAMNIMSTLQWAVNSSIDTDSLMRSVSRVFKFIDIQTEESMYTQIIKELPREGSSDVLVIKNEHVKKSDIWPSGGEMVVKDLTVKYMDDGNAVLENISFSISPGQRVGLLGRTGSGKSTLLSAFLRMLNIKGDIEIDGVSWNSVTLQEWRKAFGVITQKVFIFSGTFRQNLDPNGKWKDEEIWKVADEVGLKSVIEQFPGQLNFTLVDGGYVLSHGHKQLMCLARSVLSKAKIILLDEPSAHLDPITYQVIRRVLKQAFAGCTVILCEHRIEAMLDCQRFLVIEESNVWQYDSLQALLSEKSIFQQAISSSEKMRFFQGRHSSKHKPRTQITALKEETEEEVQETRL
Sequence of N1138L/G551D-CFTR (P13569 whole entry G551D/N1138L): as the sequence (P13569 whole entry) above, with G551D, N1138L counted along it
Sequence of F229A-CFTR (P13569 whole entry F229A): as the sequence (P13569 whole entry) above, with F229A counted along it
Sequence of D924N-CFTR (P13569 whole entry D924N): as the sequence (P13569 whole entry) above, with D924N counted along it
Sequence of Y304A-CFTR (P13569 whole entry Y304A, the tested form may be a part): as the sequence (P13569 whole entry) above, with Y304A counted along it
Sequence of S263A-CFTR (P13569 whole entry S263A): as the sequence (P13569 whole entry) above, with S263A counted along it
Sequence of S182A-CFTR (P13569 whole entry S182A): as the sequence (P13569 whole entry) above, with S182A counted along it
Sequence of F236A-CFTR (P13569 whole entry F236A): as the sequence (P13569 whole entry) above, with F236A counted along it
Sequence of G551D-CFTR (P13569 whole entry G551D): as the sequence (P13569 whole entry) above, with G551D counted along it
Sequence of WT-mCFTR (P26361 whole entry): as the sequence (P26361 whole entry F304Y) above, with Y304F counted along it

τoff (VX-770) [1]: 221 ± 50 s
τon (VX-770) [1]: 14 ± 6 s
τoff (VX-770) [2]: 268 ± 25 s
τon (VX-770) [2]: 18 ± 5 s
τoff (VX-770) [3]: 173 ± 45 s
τon (VX-770) [3]: 19 ± 8 s
τoff (VX-770) [5]: 288 ± 68 s
τon (VX-770) [5]: 6.1 ± 1.5 s
τoff (VX-770) [6]: 338 ± 49 s
τon (VX-770) [6]: 6.2 ± 1.3 s
τoff (VX-770) [7]: 38 ± 5 s
τon (VX-770) [7]: 15 ± 1 s
Potentiation of currents by VX-770 [8]: fails to potentiate
τoff (VX-770) ([9]; current decay on removal of VX-770, mean): 68 ± 14 s
τon (VX-770) ([9]; current rise on application of VX-770, mean): 5.9 ± 2.4 s
τoff (VX-770) [10]: 18 ± 6 s
τon (VX-770) [10]: 49 ± 11 s
τoff (VX-770) [11]: 343 ± 96 s
τon (VX-770) [11]: 8.2 ± 1.5 s
τoff (VX-770) [13]: 115 ± 7 s
τon (VX-770) [13]: 78 ± 18 s
τoff (VX-770) ([14]; current decay on removal of 200 nM VX-770, 2 mM ATP): 361 ± 39 s
τon (VX-770) ([14]; current rise on application of 200 nM VX-770, 2 mM ATP): 6.7 ± 1.2 s
SMILES: CC(C)(C)c1cc(C(C)(C)C)c(NC(=O)c2c[nH]c3ccccc3c2=O)cc1O [VX-770, N-(2,4-di-tert-butyl-5-hydroxyphenyl)-4-oxo-1,4-dihydroquinoline-3-carboxamide]
Saturating concentration for VX-770 [4]: 200 nM
Potentiation of currents by VX-770 [12]: restores the potentiating effects; also recorded: Restoring the effect
